Source: ChEMBL document CHEMBL1125832, “Synthesis and dopaminergic activity of 3-substituted 1-(aminomethyl)-3,4-dihydro-5,6-dihydroxy-1H-2-benzopyrans: characterization of an auxiliary binding region in the D1 receptor” (J Med Chem, 1991)

Legend:
[1] = target: D(1A) dopamine receptor (Rattus norvegicus) (UniProt P18901); assay: Intrinsic activity was measured in relative to dopamine on D1C(S) receptor
D(1A) dopamine receptor [2] = target: T1, D(1A) dopamine receptor (Rattus norvegicus, UniProt P18901); assay: Inhibition of Dopamine receptor D1 activity by functional cyclase assay using cell free homogenate of rat striatum; format: tissue-based
How it was run: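 Adenylate cyclase stimulation in cell-free homogenate of rat striatum. EC50 is the concentration giving half-maximal stimulation of cAMP production.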

D(2) dopamine receptor [3] = target: T2, D(2) dopamine receptor (Rattus norvegicus, UniProt P61169); assay: Concentration required to inhibit 50% dopamine receptor D2 in a cell free homogenate of intermediate lobe of pituitary gland; format: functional
D(2) dopamine receptor [4] = target: T2, D(2) dopamine receptor; assay: Binding affinity using [3H]-spiperone radioligand competitive binding assay against dopamine receptor D2
How it was run: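 Rat striatal membranes in Tris pH 7.4 buffer with salts and ascorbate. [3H]spiperone at 300 pM final; nonspecific binding with 10 μM YM-09151-2. Incubated 20 min at 37 °C, then filtered. Ki derived from IC50 by Cheng-Prusoff.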

[5] = system: D1 dopamine receptor (Cyprinus carpio); assay: Intrinsic activity measured relative to dopamine on D1C(R) receptor
D(1A) dopamine receptor [6] = target: T1, D(1A) dopamine receptor; assay: Binding affinity using [125 I] SCH 23982 radioligand competitive binding assay on dopamine receptor D1
[7] = Intrinsic activity relative to dopamine at D-2 receptor.; format: functional
Rattus norvegicus [8] = assay: Rat rotation experiments were conducted to evaluate rational behavior of the rats by administering at a dose of 30 umol/kg subcutaneously; format: functional
How it was run: (§1)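 Rats with unilateral 6-hydroxydopamine lesions of the nigrostriatal bundle. Compound given subcutaneously or orally at the stated dose. Net contralateral rotations counted over 2 h after dosing and reported as mean ± SEM; negative values indicate ipsilateral turning.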

Rattus norvegicus [9] = assay: Rat rotation experiments were conducted to evaluate rational behavior of the rats by administering at a dose of 15 umol/kg subcutaneously; format: functional
How it was run: as §1

Rattus norvegicus [10] = assay: Rat rotation experiments were conducted to evaluate rational behavior of the rats by administering at a dose of 130 umol/kg subcutaneously; format: functional
How it was run: as §1

Rattus norvegicus [11] = assay: Rat rotation experiments were conducted to evaluate rational behavior of the rats by administering at a dose of 65 umol/Kg subcutaneously; format: functional
How it was run: as §1

Rattus norvegicus [12] = assay: Rat rotation experiments were conducted to evaluate rational behavior of the rats by administering at a dose of 260 umol/kg subcutaneously; format: functional
How it was run: as §1

D(1A) dopamine receptor (Rattus norvegicus), sequence (P18901 whole entry, looked up): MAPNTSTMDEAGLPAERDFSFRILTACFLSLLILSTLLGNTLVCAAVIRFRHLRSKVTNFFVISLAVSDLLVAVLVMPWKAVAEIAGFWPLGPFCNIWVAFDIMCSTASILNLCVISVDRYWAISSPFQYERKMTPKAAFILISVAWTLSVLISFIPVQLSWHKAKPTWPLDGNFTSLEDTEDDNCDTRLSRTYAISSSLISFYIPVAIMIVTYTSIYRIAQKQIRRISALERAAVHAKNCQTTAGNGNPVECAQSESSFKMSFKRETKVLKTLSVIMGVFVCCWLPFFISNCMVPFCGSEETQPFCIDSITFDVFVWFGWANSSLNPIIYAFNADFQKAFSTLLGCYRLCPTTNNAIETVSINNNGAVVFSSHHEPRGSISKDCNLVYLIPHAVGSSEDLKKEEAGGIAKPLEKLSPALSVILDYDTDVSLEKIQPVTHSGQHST
T1 sequence (P18901 whole entry): as the sequence (P18901 whole entry, looked up) above
T2 sequence (P61169 whole entry): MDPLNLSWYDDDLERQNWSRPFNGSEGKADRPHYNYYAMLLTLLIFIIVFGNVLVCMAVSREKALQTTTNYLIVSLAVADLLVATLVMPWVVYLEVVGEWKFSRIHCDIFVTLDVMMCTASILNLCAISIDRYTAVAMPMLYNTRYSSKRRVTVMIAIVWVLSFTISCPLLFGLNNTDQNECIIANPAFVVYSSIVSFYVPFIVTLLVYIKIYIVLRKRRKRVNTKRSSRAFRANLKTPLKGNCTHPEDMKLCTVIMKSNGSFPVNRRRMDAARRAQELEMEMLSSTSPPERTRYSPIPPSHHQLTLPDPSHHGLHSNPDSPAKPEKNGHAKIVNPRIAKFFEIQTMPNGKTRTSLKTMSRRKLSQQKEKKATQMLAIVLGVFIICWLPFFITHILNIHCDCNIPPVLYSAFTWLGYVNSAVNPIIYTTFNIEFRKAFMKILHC

| SMILES | Intrinsic activity [1] [%] | EC50 (D(1A) dopamine receptor [2]) [nM] | EC50 (D(2) dopamine receptor [3]) [nM] | Ki (D(2) dopamine receptor [4]) [nM] | Intrinsic activity [5] [%] | Ki (D(1A) dopamine receptor [6]) [nM] | Intrinsic activity [7] [%] | Activity (Rattus norvegicus [8]) | Activity (Rattus norvegicus [9]) | Activity (Rattus norvegicus [10]) | Activity (Rattus norvegicus [11]) | Activity (Rattus norvegicus [12]) |
| --- | --- | --- | --- | --- | --- | --- | --- | --- | --- | --- | --- | --- |
| NC[C@@H]1OC(CCc2ccccc2)Cc2c1ccc(O)c2O (stereo partly drawn) | 78 | 18.9 | > 10000 | 670 | 76 | 248 | – | – | – | – | – | – |
| NC[C@@H]1OC(Cc2ccccc2)Cc2c1ccc(O)c2O (stereo partly drawn) | – | – | > 10000 | 1470 | 93 | 443 | – | – | – | – | – | – |
| NC[C@@H]1OC(C2CCCCCCC2)Cc2c1ccc(O)c2O (stereo partly drawn) | – | – | 760 | 342 | – | 88.7 | 70 | – | – | – | – | – |
| CCCCC1Cc2c(ccc(O)c2O)[C@H](CN)O1 (stereo partly drawn) | – | – | 359 | 825 | 151 | 870 | 80 | – | – | – | – | – |
| C#CCNC[C@@H]1OC(C2CCCCC2)Cc2c1ccc(O)c2O (stereo partly drawn) | – | – | > 10000 | 11500 | 87 | 4730 | – | – | – | – | – | – |
| C=CCN(C)C[C@@H]1OC(C2CCCCC2)Cc2c1ccc(O)c2O (stereo partly drawn) | – | – | > 10000 | 2600 | – | 3190 | – | – | – | – | – | – |
| NC[C@@H]1OC2(CCCCC2)Cc2c1ccc(O)c2O | – | – | 6680 | 4680 | 65 | 479 | 56 | – | – | – | – | – |
| Oc1ccc2c(c1O)CC(C1CCCCC1)O[C@H]2CNCc1ccccc1 (stereo partly drawn) | – | – | > 10000 | 2450 | – | > 10000 | – | – | – | – | – | – |
| NC[C@@H]1OC(C(c2ccccc2)c2ccccc2)Cc2c1ccc(O)c2O (stereo partly drawn) | – | – | > 10000 | 2610 | – | 530 | – | – | – | – | – | – |
| CCCCCCC1Cc2c(ccc(O)c2O)[C@H](CN)O1 (stereo partly drawn) | 84 | 23.4 | 782 | 5540 | 90 | 704 | 80 | – | – | – | – | – |
| NC[C@@H]1OC(COc2ccccc2)Cc2c1ccc(O)c2O (stereo partly drawn) | 64 | 39.8 | > 10000 | 1280 | 51 | 374 | – | 514 | 467 | – | – | – |
| NC[C@@H]1OC(c2ccc(I)cc2)Cc2c1ccc(O)c2O (stereo partly drawn) | – | – | > 10000 | 1050 | 161 | 13.7 | – | – | – | – | – | – |
| NC[C@@H]1OCCc2c1ccc(O)c2O | – | – | 2850 | 4610 | – | 1030 | 96 | – | – | 286 | 93 | 584 |
| CC[C@@H]1Cc2c(ccc(O)c2O)[C@H](CN)O1 | – | – | 10800 | 3530 | 89 | 167 | 81 | – | – | – | – | – |
| C#CCC1Cc2c(ccc(O)c2O)[C@H](CN)O1 (stereo partly drawn) | – | – | 286 | 1070 | – | 407 | 100 | – | – | – | – | – |
| NC[C@@H]1OC(CC2CCCC2)Cc2c1ccc(O)c2O (stereo partly drawn) | – | – | 427 | 776 | 124 | 30.4 | 76 | – | – | – | – | – |
| OCCCNC[C@@H]1OC(C2CCCCC2)Cc2c1ccc(O)c2O (stereo partly drawn) | – | – | > 10000 | 12300 | 58 | 3140 | – | – | – | – | – | – |
| NC[C@@H]1OC(c2cccc(O)c2)Cc2c1ccc(O)c2O (stereo partly drawn) | – | – | 192 | 590 | – | 0.49 | 111 | – | – | – | – | – |
| NC[C@@H]1OC(C23C[C@H]4C[C@@H](C2)C[C@@H](C3)C4)Cc2c1ccc(O)c2O (stereo partly drawn) | – | – | > 10000 | – | – | – | – | – | – | – | – | – |
| COc1ccc(CC2Cc3c(ccc(O)c3O)[C@H](CN)O2)cc1 (stereo partly drawn) | – | – | > 10000 | 2710 | – | 2650 | – | – | – | – | – | – |
| CC[C@H]1Cc2c(ccc(O)c2O)[C@H](CN)O1 | – | – | 5130 | > 10000 | 92 | 1760 | 76 | – | – | – | – | – |
| C#CCN(C)C[C@@H]1OC(C2CCCCC2)Cc2c1ccc(O)c2O (stereo partly drawn) | – | – | > 10000 | > 10000 | – | 2510 | – | – | – | – | – | – |
| COc1cccc(C2Cc3c(ccc(O)c3O)[C@H](CN)O2)c1 (stereo partly drawn) | – | – | > 10000 | 764 | 107 | 310 | – | – | – | – | – | – |
| CNC[C@@H]1OC(C2CCCCC2)Cc2c1ccc(O)c2O (stereo partly drawn) | – | – | > 10000 | 724 | – | 14.1 | – | – | – | – | – | – |
| NC[C@@H]1OC(c2ccc(Br)cc2)Cc2c1ccc(O)c2O (stereo partly drawn) | – | – | 358 | 2090 | 106 | 52 | 94 | – | – | – | – | – |
| NC[C@@H]1OC(COCc2ccccc2)Cc2c1ccc(O)c2O (stereo partly drawn) | – | – | 204 | 386 | 107 | 2290 | 78 | – | – | – | – | – |
| Oc1ccc2c(c1O)CC(C1CCCCC1)O[C@H]2CNC1CC1 (stereo partly drawn) | – | – | > 10000 | 636 | 71 | 329 | – | – | – | – | – | – |
